rRNA inh HTS: selective bacterial rRNA inhibition in E. coli; GFP signal change (wild-type ribosome), % (test concentration not listed); 350,000 tested, 1.6% active; AID 720706; E. coli WT GFP vs humanized-ribosome RFP mutants, fluorescence, 24 h; stronger effect = lower value; DMSO median 0, no signal -100;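 active = significant combined selectivity score with lowered wild-type GFP, culture density cut under 30%, mutant RFP and density less affected; inactive = any of these conditions unmet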
Cneo AK release: Cryptococcus neoformans lysis via adenylate kinase release | lysis activity, % at 15 µM | C. neoformans lysis, adenylate kinase release luminescence, 4 h; normalised: neutral wells 0, clomiphene wells 100 | 360,000 tested, 0.2% active;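 active = mean lysis activity across replicates of at least 80%, whatever share of replicates individually reach that level; inactive = mean lysis activity below 80%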
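Material: C. neoformans cells | Amount: Yeast cell density of 5 × 10^6 cells/mL | Medium: Fresh YPD growth medium | Dosing: Single dose | Times: Static 4 h at 37 °C with compound, 1 h detection | Detection: AK luminescence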
PGC1a acetyl inh: modulators of PGC1a acetylation; AID 651687; 350,000 tested, 0.17% active; inhibition, % at 15.6 µM; U2OS PGC1a acetylation, AlphaScreen anti-acetyl-lysine; with virally co-expressed GCN5 acetyltransferase;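 active = every replicate shows inhibition of at least 40%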;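 note: 0% = neutral control wells and 100% = positive control wells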
ERAP1 inh: inhibitors of human ERAP1 aminopeptidase; recombinant ERAP1, Leu-AMC fluorescence, 60 min; inhibition, % at 10.7 µM; 340,000 tested, 0.15% active;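 active = mean replicate inhibition of at least 30%, or all replicates individually reaching that 30% level; inactive = mean below 30% and not every replicate reaching it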;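 note: 0% = neutral control wells and 100% = L-leucinethiol positive control wells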
Env fusion inh: HIV envelope-mediated fusion inhibition; HeLa-JRFL Env/CEM21 cell fusion, luciferase; inhibition, % at 12.3 µM; 360,000 tested, 1.1% active; AID 651610;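 active = mean replicate inhibition score of at least 50 and every replicate individually at or above 50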;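 note: 0% = plate neutral controls and 100% = maraviroc near 300 nM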
FGF22 binding-1: shifts melting point of recombinant human FGF22. Q9HCT0. recombinant FGF22 thermal shift, SYPRO orange fluorescence; percent of sucrose octasulfate shift, DMSO zero. activity (Tm shift, normalised), % at 9.99 µM. 340,000 tested, 1.5% active;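 active = mean Tm shift, scaled 0 neutral to 100 positive control, at about 1.3% or above, every replicate too, limit read from the data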
Target sequence (Q9HCT0 whole entry, looked up): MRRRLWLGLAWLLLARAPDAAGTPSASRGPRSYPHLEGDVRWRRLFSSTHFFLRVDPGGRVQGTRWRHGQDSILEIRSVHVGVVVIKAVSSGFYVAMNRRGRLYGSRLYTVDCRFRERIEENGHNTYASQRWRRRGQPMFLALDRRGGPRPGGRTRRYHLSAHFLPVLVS
FGF22 binding-2: binders of human FGF22 by thermal shift. shares compounds with FGF22 binding-1. recombinant FGF22 thermal shift, SYPRO orange fluorescence. thermal shift activity, °C (ΔTm) at 38 µM. 1,000 tested, 2% active. AID 720646;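 active = fitted rise in melting shift crosses a set limit at or below the top valid dose tested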
FGF22 TSA: binders of human FGF22 by thermal shift; shares compounds with FGF22 binding-1; Thermal shift assay, SYPRO orange, melting temperature shift; Tm shift (activity), % at 38 µM; 50 tested, under 10 active;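 active = compounds whose fitted dose curve of melting temperature shift rises past a set threshold within the tested doses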
TSA no protein: shows thermal shift signal without protein, FGF22 counter-screen; shares compounds with FGF22 binding-1; AC50, µM (doses to about 38 µM); 1,000 tested, 2% active; compound-only SYPRO orange thermal shift counter-screen, no protein; AID 743019;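 active = rising signal whose fitted curve reaches the 0.54 level within the top valid dose, showing a melting point, actives reach about 13 µM in these data; inactive = the rest, including activity in the opposite direction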; note: value is where the raw curve crosses a fixed level and not half-maximal
* marks the source's active call; other numbers are inactive results; i = inactive; . = not tested or not shown; [ ] = another dose, or the depositor's remark. Shown are actives, neighbours in structure and some others; about 3.5% of the full set was active somewhere.

SMILES | rRNA inh HTS | Cneo AK release | PGC1a acetyl inh | ERAP1 inh | Env fusion inh | FGF22 binding-1 | FGF22 binding-2 | TSA no protein | others
Cc1ccc(-n2ccnc2SCC(=O)O)cc1C | -40.9 | -2.9 | -8.5 | -4.5 | 1.7 | 0.3 | . | .
CCC(=O)N1[C@H](CO)[C@@H](c2ccccc2)[C@H]1CN(C)C(=O)CN1CCOCC1 | 6.3 | 2.4 | -2.0 | . | . | 1.6* | -0.027 | i
O=C(COC(=O)CCCOc1ccc(Cl)cc1Cl)NCc1ccccc1 | -27.9 | -3.4 | 35.1 | 5.3 | . | 32.0* | 0.278 | i
Oc1cc(O)cc(-c2cc3ccc(O)cc3o2)c1 | . | -6.2 | 4.6 | . | . | 2.1* | 0.007 | i
CCCn1c(=S)[nH]c2cc(C(=O)NCc3ccccc3OC)ccc2c1=O | -5.7 | -0.5 | 8.6 | -1.5 | 13.0 | 0.1 | . | .
Cc1nc2ccc(NC(=O)c3ccc(C)c(S(=O)(=O)N4CCOCC4)c3)cc2s1 | -5.3 | -2.7 | -13.0 | 0.6 | . | 1.6* | 0.043 | i
O=C(C[C@H]1CC[C@H](NC(=O)Nc2cc(F)ccc2F)[C@@H](CO)O1)Nc1ccc(-c2ccccc2)cc1 | -7.0 | -6.2 | 4.0 | 2.3 | 46.6[16.7 µM] | 1.6* | 0.078[42 µM] | i
O=C(Nc1nc(-c2ccccn2)cs1)c1cccc(S(=O)(=O)N2CCOCC2)c1 | -28.5 | -2.6 | 21.4 | 1.3 | . | 1.5* | -0.095 | i
COc1ccc(C(=O)NC(=S)NCC2CCCO2)cc1 (stereo unspecified) | . | 1.9 | . | . | . | . | . | .
COc1ccc(-c2noc(=O)n2Cc2ccc(F)cc2Cl)cc1 | -9.8 | -1.3 | -3.0 | -4.1 | -28.6 | -0.2 | . | .
COc1ccc(-c2cn(CC[C@H]3CC[C@H](NC(=O)Nc4ccc(F)cc4)[C@@H](CO)O3)nn2)cc1 | -6.3 | . | -3.3 | -0.9 | . | 1.5* | 0.056[42 µM] | i
CC1(C(=O)O)CCN1C(=O)c1ccccc1F (stereo unspecified) | -2.6 | -1.4 | 4.7 | 5.2 | -16.2 | 21.8* | 0.123 | i
CCOC(=O)C1CCN(C(=O)CNC(=O)c2nn(-c3ccc(OC)cc3OC)c(=O)c3ccccc23)CC1 | 0.0 | -2.5 | 2.9 | -2.8 | 9.9 | 1.6* | 0.054 | i
CC(C)NC(=O)C1(C)CSCC(=O)N1C1CC1 (stereo unspecified) | . | . | . | 0.1 | 8.9 | 0.0 | . | .
CCCOC(=O)c1ccc(Oc2cn[nH]c2-c2ccc(O)cc2O)cc1 | -57.6 | . | -5.9 | . | 10.2 | 1.5* | 0.402 | i
COc1ccc(C#Cc2cnc3c(c2)C(=O)N([C@H](C)CO)C[C@@H](C)[C@@H](CN(C)C(=O)CC2CC2)O3)cc1 | -4.7 | 3.0 | -3.7 | -1.8 | . | 0.1 | . | .
O=[N+]([O-])c1ccc2nc(NS(=O)(=O)c3ccccc3[N+](=O)[O-])sc2c1 | -29.2 | -0.7 | . | 4.5 | 1.9 | 2.4* | -0.439 | i
COc1ccccc1NC(=O)N[C@@H]1CC[C@H](CCn2cc(-c3ccccc3OC)nn2)O[C@@H]1CO | -4.9 | -0.4 | 3.7 | 1.7 | -29.9[16.7 µM] | 1.3* | 0.132 | i
COc1ccc(CC(NC(C)=O)C(=O)NC2CCN(C(=O)NCc3ccccc3)CC2)cc1 (stereo unspecified) | 12.1 | 1.3 | 12.9 | 1.7 | . | 0.0 | . | .
Cc1ccc(C(=O)NCC(=O)NCC(=O)OCC(=O)c2ccc(F)cc2)cc1 | . | . | . | . | -12.0 | . | . | .
COC(=O)C1=C(CS(=O)(=O)c2cc(OC)ccc2OC)NC(=O)NC1c1ccc(O)c(OC)c1 (stereo unspecified) | 3.6 | 2.3 | -1.9 | 2.1 | 3.2 | 1.5* | 0.367 | i | FGF22 TSA=0.1
O=C(C[C@H]1C[C@H]2c3cc(NC(=O)Nc4ccccc4)ccc3O[C@H]2[C@H](CO)O1)NCc1cccnc1 | -0.5 | . | -4.9 | . | 8.3[16.7 µM] | . | . | .
C[C@@H]1CN([C@H](C)CO)S(=O)(=O)c2ccc(C#CC3CC3)cc2O[C@H]1CN(C)C(=O)c1ccncc1 | -4.3 | 2.2 | 0.0 | 1.0 | 6.2[16.7 µM] | 1.4* | 0.024 | i
C[C@H](CO)N1C[C@H](C)[C@H](CN(C)C(=O)Nc2ccc(F)cc2)OCCCC[C@H](C)Oc2ccc(NS(=O)(=O)c3ccc(Cl)cc3)cc2C1=O | -1.0 | 10.0 | 6.3 | -0.9 | -16.5[16.7 µM] | . | . | .
CO[C@H]1CN(C)C(=O)c2cc(NS(=O)(=O)c3ccc(C)cc3)ccc2OC[C@@H](C)N(C)C[C@H]1C | 3.3 | 0.1 | -19.8 | 1.2 | . | 0.3 | . | .
SMILES | rRNA inh HTS | Cneo AK release | PGC1a acetyl inh | ERAP1 inh | Env fusion inh | FGF22 binding-1 | FGF22 binding-2 | TSA no protein | others
O=C(O/N=C/c1ccc(Cl)cc1)C1CCCCC1 | 6.4 | 1.5 | 3.0 | -1.0 | 4.7 | -0.2 | . | .
C[C@H]1CN([C@@H](C)CO)C(=O)c2cc(C3=CCCC3)cnc2O[C@H]1CN(C)C(=O)CN(C)C | 0.2 | 51.5 | -5.5 | 1.9 | -0.3[16.7 µM] | 1.4* | 0.001 | i
Cc1ccc(S(=O)(=O)N2[C@@H](c3ccc(C(C)(C)C)cc3)C(C(=O)O)=CC[C@H]2c2ccc(Cl)c(Cl)c2)cc1 | 2.0 | 2.1 | -43.3 | . | 3.3 | 0.3 | . | .
COc1ccc(S(=O)(=O)N(C)C[C@@H]2OCCCC[C@@H](C)Oc3ccc(NC(=O)c4ccncc4)cc3C(=O)N([C@@H](C)CO)C[C@@H]2C)cc1 | 0.3 | -9.4 | -2.5 | 0.5 | 5.8[16.7 µM] | -0.2 | . | .
CCCCCCN1C=CC(=C2C(=O)c3ccccc3C2=O)C=C1 | -3.9 | -10.2 | 1.8 | 0.4 | 43.5 | 0.1 | . | .
Nc1ccc(C(=O)Nc2ccc(OC(F)(F)C(F)F)c(NC(=O)c3ccc(N)cc3)c2)cc1 | -12.8 | -1.1 | -1.0 | -1.8 | . | 1.7* | -0.694 | i
COc1ccc(NC(=O)Cn2nnc(C(=O)NCCc3ccccc3)c2N)cc1 | -6.2 | . | 1.2 | 1.9 | 15.5 | -0.5 | . | .
Cc1ccn(-c2ccc(NC(=O)c3cccs3)cc2)n1 | -7.8 | -1.7 | . | 2.2 | -112.3 | 1.8* | 0.088 | i | FGF22 TSA=-0.1
O=C(Nc1ccc(N2CCN(Cc3ccccc3F)CC2)cc1)c1ccccc1[N+](=O)[O-] | -25.9 | . | -21.7 | -0.6 | 1.4 | 0.0 | . | .
Cc1ccc(C2c3c(n[nH]c3C)C(=O)N2Cc2ccccc2)cc1 (stereo unspecified) | 0.7 | . | . | 0.6 | 11.7 | 41.1 | . | .
O=C(N/N=C/c1cccc(O)c1)c1cc(-c2ccc3c(c2)OCO3)n[nH]1 | -28.0 | . | . | 0.2 | 6.5 | 1.9* | 0.085 | i
Cc1nc(-c2ccccc2)sc1C(=O)O | 7.3 | . | -9.5 | -2.7 | -22.8 | 0.2 | . | .
COc1ccc(NC(=O)COC(=O)Cc2c[nH]c3ccccc23)cc1Cl | -46.2 | -0.4 | -5.8 | 0.6 | . | 1.7* | -0.199 | i
Cc1cc(C)cc(NC(=O)CN2C(=O)NC(Cc3c[nH]c4ccccc34)C2=O)c1 (stereo unspecified) | 3.0 | 0.3 | . | -5.0 | . | 1.6* | . | i
Cc1ccc(S(=O)(=O)NCC(=O)OCC(=O)NCc2ccco2)cc1 | 26.1 | 0.3 | -2.1 | -0.4 | 6.2 | 0.0 | . | .
